From ChEMBL document CHEMBL1129345, “Synthesis and potent anti-HIV-1 activity of novel 6-benzyluracil analogues of 1-[(2-hydroxyethoxy)methyl]-6-(phenylthio)thymine” (1996)

Legend:
Assay type in all cases: functional
MT4 [1] = assay: Cytotoxic dose required to reduce the proliferation of normal uninfected MT-4 cells; conditions: Homo sapiens, read-out: CD50 (the source's name)
How it was run: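 Proliferation of uninfected MT-4 cells measured by MTT assay over a range of compound concentrations. A 30% inhibition of growth versus control cultures was counted as significant. CD50 is the concentration giving 50% reduction in proliferation, reported as the mean of three independent determinations.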

[2] = test system: Human immunodeficiency virus 1; assay: Effective dose of compound required to inhibit 50% of HIV-1 antigen production in MT-4 cultures.; conditions: read-out: ED50 (the source's name)
How it was run: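 MT-4 cells were infected with HIV-1 HTLV-IIIB (0.005 MOI) for 2 h and washed. They were then added 1:10 to uninfected MT-4 cells preincubated with compound for 2 h in RPMI 1640 with 10% heat-inactivated FCS. Cultures were kept with compound for 6 days, and supernatant HIV-1 antigen was measured by ELISA. ED50 (50% antigen reduction) is the mean of three independent determinations.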

MT4 [3] = assay: Selectivity index is the ratio between CD50 and ED50
How it was run: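 Selectivity index computed as CD50 (MTT proliferation assay in uninfected MT-4 cells) divided by ED50 (HIV-1 antigen ELISA in HTLV-IIIB-infected MT-4 cultures, 6 days). Both values are means of three independent determinations.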

CCc1c(Cc2ccccc2)n([C@@H]2CC[C@@H](CO)O2)c(=O)[nH]c1=O
CC50 (MT4 [1]): 1 µM
EC50 [2]: 0.5 µM
SI (MT4 [3]): 2

CCc1c(Cc2ccccc2)n([C@H]2CC[C@@H](CO)O2)c(=O)[nH]c1=O
CC50 (MT4 [1]): 52 µM
EC50 [2]: 37 µM
SI (MT4 [3]): 1.4

CCSCn1c(Cc2ccccc2)c(CC)c(=O)[nH]c1=O
CC50 (MT4 [1]): 37 µM
EC50 [2]: 0.04 µM
SI (MT4 [3]): 925

CCOCn1c(Cc2cc(C)cc(C)c2)c(CC)c(=O)[nH]c1=O
CC50 (MT4 [1]): 100 µM
EC50 [2]: 0.004 µM
SI (MT4 [3]): 25000

CCSCn1c(Cc2cc(C)cc(C)c2)c(CC)c(=O)[nH]c1=O
CC50 (MT4 [1]): 68 µM
EC50 [2]: 0.004 µM
SI (MT4 [3]): 17000

CCc1c(Cc2ccccc2)n(C(C)OC)c(=O)[nH]c1=O (stereo not drawn)
EC50 [2]: > 100 µM

CCSCn1c(Cc2ccccc2)c(C(C)C)c(=O)[nH]c1=O
CC50 (MT4 [1]): 37 µM
EC50 [2]: 0.006 µM
SI (MT4 [3]): 6200

CSCn1c(Cc2ccccc2)c(C(C)C)c(=O)[nH]c1=O
CC50 (MT4 [1]): 37 µM
EC50 [2]: 0.02 µM
SI (MT4 [3]): 1850

CCOCn1c(Cc2ccccc2)c(CC)c(=O)[nH]c1=O
EC50 [2]: 0.041 µM

CCc1c(Cc2cc(C)cc(C)c2)n(CSC)c(=O)[nH]c1=O
CC50 (MT4 [1]): 52 µM
EC50 [2]: 0.05 µM
SI (MT4 [3]): 1040

CCOC(C)n1c(Cc2ccccc2)c(CC)c(=O)[nH]c1=O (stereo not drawn)
EC50 [2]: > 100 µM

CCc1c(Cc2ccccc2)n(C(C)OCCO)c(=O)[nH]c1=O (stereo not drawn)
EC50 [2]: > 100 µM

CCc1c(Cc2cc(C)cc(C)c2)n(C(C)OC)c(=O)[nH]c1=O (stereo not drawn)
CC50 (MT4 [1]): 100 µM
EC50 [2]: 2 µM
SI (MT4 [3]): 50

CCc1c(Cc2ccccc2)n(CSC)c(=O)[nH]c1=O
CC50 (MT4 [1]): 32 µM
EC50 [2]: 0.002 µM
SI (MT4 [3]): 16000

CCOC(CC)n1c(Cc2cc(C)cc(C)c2)c(CC)c(=O)[nH]c1=O (stereo not drawn)
CC50 (MT4 [1]): 130 µM
EC50 [2]: 15 µM
SI (MT4 [3]): 8.7

CCOCn1c(Cc2ccccc2)c(C(C)C)c(=O)[nH]c1=O [EMIVIRINE]
CC50 (MT4 [1]): 141 µM
EC50 [2]: 0.005 µM
SI (MT4 [3]): 28000

Cc1cn([C@H]2C[C@H](N=[N+]=[N-])[C@@H](CO)O2)c(=O)[nH]c1=O [ZIDOVUDINE]
CC50 (MT4 [1]): 52 µM
EC50 [2]: 0.04 µM
SI (MT4 [3]): 1300
